According to ChEMBL document CHEMBL3112487, “Synthesis and antifungal activity of ASP9726, a novel echinocandin with potent Aspergillus hyphal growth inhibition” (2014):
Values after ≈ are worked out from the molar mass of the structure shown. Active and inactive are the calls of the source. The rule behind the calls is not given here.

Tests used:
Candida albicans = assay: Antifungal activity against Candida albicans 20015 in human serum assessed as hyphal growth inhibition after 48 hrs by microscopic analysis; assay type: functional; details: Candida albicans, 20015, Serum
Outline: (§1)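 Susceptibility testing followed CLSI M27-A3 or M38-A2 standards, using human serum as the growth medium. Fungi were exposed to drug and incubated at 37 °C under 5% CO2 for 48 h.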

Aspergillus fumigatus [1] = assay: Antifungal activity against Aspergillus fumigatus 20024 in human serum assessed as formation of small, rounded and compact microcolonies with severely stunted hypha at 4 fold MEC after 48 hrs by microscopic analysis; assay type: functional, organism-based
Nakaseomyces glabratus = assay: Antifungal activity against echinocandin-resistant Candida glabrata FP2307 in human serum assessed as hyphal growth inhibition after 48 hrs by microscopic analysis; assay type: functional; outline: as §1
Candida parapsilosis = assay: Antifungal activity against Candida parapsilosis 20009 in human serum assessed as hyphal growth inhibition after 48 hrs by microscopic analysis; assay type: functional; details: Lodderomyces parapsilosis, 20009, Serum; outline: as §1
Aspergillus fumigatus [2] = assay: Antifungal activity against Aspergillus fumigatus 20030 in ICR mouse invasive pulmonary aspergillosis model assessed as survival rate at 1.5 mg/kg, iv qd administered for 10 days measured on day 11 relative to control; assay type: functional
Aspergillus fumigatus [3] = assay: Antifungal activity against Aspergillus fumigatus 20024 in human serum assessed as hyphal growth inhibition after 48 hrs by microscopic analysis; assay type: functional; details: Aspergillus fumigatus, 20024, Serum; outline: as §1
Aspergillus fumigatus [4] = assay: Antifungal activity against Aspergillus fumigatus 20030 in ICR mouse invasive pulmonary aspergillosis model assessed as survival rate at 3 mg/kg, iv qd administered for 10 days measured on day 11 relative to control; assay type: functional
Aspergillus fumigatus [5] = assay: Antifungal activity against Aspergillus fumigatus 20024 in human serum assessed as formation of large microcolonies with elongated hypha in all direction at 4 fold MEC after 48 hrs by microscopic analysis; assay type: functional, organism-based

COc1cc(C[C@@H](O)[C@@H]2NC(=O)[C@@H]3C[C@@H](O)CN3C(=O)[C@H]([C@@H](C)O)NC(=O)[C@@H](NC[C@H]3CC[C@H](c4nnc(-c5ccc(N6CCC(OC)(C7CCCCC7)CC6)cc5)s4)CC3)C[C@@H](O)CNC(=O)[C@@H]3[C@@H](O)[C@@H](C)CN3C(=O)[C@H]([C@H](O)CCNC(CO)CO)NC2=O)ccc1O
MIC (Candida albicans): 0.25 µg/mL (≈ 0.185 µM) | Activity (Aspergillus fumigatus [1]): Active | MIC (Nakaseomyces glabratus): 2 µg/mL (≈ 1.48 µM) | MIC (Candida parapsilosis): 4 µg/mL (≈ 2.96 µM) | survival at 1.5 mg/kg (Aspergillus fumigatus [2]): 40% | MIC (Aspergillus fumigatus [3]): 0.25 µg/mL (≈ 0.185 µM) | survival at 3 mg/kg (Aspergillus fumigatus [4]): 70%

CC[C@H](C)C[C@H](C)CCCCCCCCC(=O)N[C@H]1C[C@@H](O)[C@@H](NCCN)NC(=O)[C@@H]2[C@@H](O)CCN2C(=O)[C@H]([C@H](O)CCN)NC(=O)[C@H]([C@H](O)[C@@H](O)c2ccc(O)cc2)NC(=O)[C@@H]2C[C@@H](O)CN2C(=O)[C@H]([C@@H](C)O)NC1=O [CASPOFUNGIN]
MIC (Candida albicans): 0.25 µg/mL (≈ 0.229 µM) | MIC (Nakaseomyces glabratus): > 64 µg/mL | MIC (Candida parapsilosis): 64 µg/mL (≈ 58.5 µM) | survival at 1.5 mg/kg (Aspergillus fumigatus [2]): 10% | Activity (Aspergillus fumigatus [5]): inactive | MIC (Aspergillus fumigatus [3]): 0.5 µg/mL (≈ 0.457 µM) | survival at 3 mg/kg (Aspergillus fumigatus [4]): 20%
